The text below walks through data of ChEMBL document CHEMBL3992514, “Synthesis, biological characterisation and structure activity relationships of aromatic bisamidines active against Plasmodium falciparum” (Eur J Med Chem, 2017).

pIC50: −log10 of the molar value.

One data set relates to Plasmodium vivax. Briefly: Antimalarial activity against hypnozoite-stage Plasmodium vivax in infected patient assessed as cure rate at 100 mg, po bid administered for 5 days measured every 12 hrs up to day 7, and on day 10, 14, 21, and 28 by Giemsa staining-based assay relative to control. It is filed as functional.
Data set [1] has as its system Plasmodium falciparum. Kind of data set: Antimalarial activity against Plasmodium falciparum in infected patient assessed as cure rate at 100 mg, po bid administered for 5 days measured every 12 hrs up to day 7, and on day 10, 14, 21, and 28 by Giemsa staining-based assay relative to control. It is filed as functional.
A short description of data set [2]: Cmax in Sprague-Dawley albino rat at 1 mg/kg, po. It is filed as ADME, organism-based. Also noted: dose 1 mg/kg, route oral. The note with it: in vivo.
A short description of data set [3]: Half life in Sprague-Dawley albino rat at 1 mg/kg, po. It counts as ADME, organism-based. Conditions: in vivo.
A short description of data set [4]: Oral bioavailability in Sprague-Dawley albino rat at 1 mg/kg. It counts as ADME, organism-based. Conditions: in vivo.
Data set [5] has as its system Plasmodium falciparum. Kind of data set: Antiparasitic activity against drug-sensitive Plasmodium falciparum 3D7 infected in erythrocytes assessed as growth inhibition after 48 hrs by SYBR green 1 dye-based flow cytometry. It is filed as functional, cell-based. Conditions: 3D7, 48 h.
For data set [6], the system named is Plasmodium falciparum. Briefly: Antiparasitic activity against drug-resistant Plasmodium falciparum Dd2 infected in erythrocytes assessed as growth inhibition after 48 hrs by [3H]-hypoxanthine incorporation assay. It counts as functional, cell-based.
Data set [7] can be described thus: Cytotoxicity against HEK293 cells assessed as cell viability at 50 uM after 24 hrs by Alamar blue assay relative to control. It is filed as cell-based. The note with it: human, read-out: Activity. Put shortly:
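HEK293 cells kept in DMEM with 10% FCS and 5 mM glutamine at 37 °C, 5% CO2; seeded at 1.5 × 10^3 cells per well, compound added immediately at 50 µM. After 24 h AlamarBlue added, incubated a further 21 h; resorufin fluorescence read at Ex 560/Em 590 nm. Triplicates over three independent experiments.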

Data set [8] in a line: Oral bioavailability in Swiss Webster mouse at 30 mg/kg. It counts as ADME, organism-based. The note with it: in vivo.
Another data set deals with HEK293. Briefly: Cytotoxicity against HEK293 cells assessed as decrease in cell viability after 24 hrs by Alamar blue assay. It is filed as ADME, cell-based. The note with it: Homo sapiens, HEK293, 24 h.
A short description of data set [9]: Cmax in Swiss Webster mouse at 30 mg/kg, po. It counts as ADME, organism-based. Also noted: dose 30 mg/kg, route oral. The note with it: in vivo.
A short description of data set [10]: Half life in Swiss Webster mouse at 30 mg/kg, po. It is filed as ADME, organism-based. Conditions: in vivo.
The next data set relates to Leishmania sp. Briefly: Antiparasitic activity against Leishmania spp. It is filed as functional.
Another data set relates to Giardia intestinalis. Kind of data set: Antiparasitic activity against Giardia lamblia. It counts as functional. The note with it: Giardia duodenalis.
The nature of data set [11]: Selectivity index, ratio of IC50 for HEK293 cells to IC50 for drug-resistant Plasmodium falciparum Dd2 infected in erythrocytes. The note with it: human.
Data set [12] can be described thus: Selectivity index, ratio of IC50 for HEK293 cells to IC50 for drug-sensitive Plasmodium falciparum 3D7 infected in erythrocytes. The note with it: human.

In the case of `CONC(=N)c1ccc(-c2ccc(-c3ccc(C(=N)NOC)cc3)o2)cc1` [PAFURAMIDINE], the Activity in the data set on Plasmodium vivax and in the data set on Plasmodium falciparum [1] was above 95% each time.
In [2], `CO/N=[14C](/N)c1ccc(-c2ccc(-c3ccc(/[14C](N)=N\OC)cc3)o2)cc1` gave a maximum concentration (Cmax) of 26.1 ng/mL. This molecule showed a half-life in data set [3] of 0.9 h. For the same molecule, the bioavailability in [4] worked out at 11%.
As to `CCCOCc1c(-c2ccc(C(=N)N)cc2)oc(-c2ccc(C(=N)N)cc2)c1Cl`, the pIC50 in the data set on Plasmodium falciparum [5] was 7.05; in the data set with Plasmodium falciparum [6], 6.85. In addition, in data set [7], the viability at 24 h, 50 µM was found to be 1%.
`N=C(N)c1ccc(-c2ccc(-c3ccc(C(=N)N)cc3)o2)cc1` [FURAMIDINE]: the pIC50 in the data set on Plasmodium falciparum [5] is 7.96; with HEK293, 3.75; in the data set on Plasmodium falciparum [6], 7.30; in the data set on Leishmania sp., 5.55; in the data set on Giardia intestinalis it was 6.70. Moreover, the bioavailability in [8] is 0.2%. Moreover, the peak concentration (Cmax) in [9] came to 8 nM. In data set [10], this molecule had a half-life of 107 h.
As to `N=C(N)c1ccc(-c2cc(CC(=O)NCCC(c3ccccc3)c3ccccc3)c(-c3ccc(C(=N)N)cc3)o2)cc1`, the results for the pIC50 in the data set on Plasmodium falciparum [5], in the data set with HEK293 and in the data set with Plasmodium falciparum [6] were 5.85, below 4.30 and 5.83, respectively. Besides, the selectivity ratio in [11] is above 34; in data set [12] it was above 36.
The like results for `Cc1c(-c2ccc(C(=N)NC(C)C)cc2)oc(-c2ccc(C(=N)NC(C)C)cc2)c1C` were, in that order, 7.42, 3.51, 7.05, 3430 and 8130.
